For one assay, the system named is Bacillus subtilis. Kind of assay: Antibacterial activity against Bacillus subtilis 168 assessed as inhibition of bacterial growth incubated for 18 hrs by CLSI protocol based two-fold serial dilution assay. Type of assay: functional. The method in brief: (§1)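 B. subtilis 168 or E. coli ATCC 25922 was grown in MHB and tested by CLSI-based broth microdilution. An overnight culture (37 °C, 250 rpm) was diluted tenfold, grown 2 h, and set to 5 × 10^6 CFU mL−1 by A600. Cells were added to two-fold serial compound dilutions (1% DMSO) and incubated 18 h at 37 °C. Read-out was A600, in duplicate. MIC was the lowest concentration giving A600 < 0.1.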

In assay [1] the test system is Staphylococcus aureus. As to the kind of experiment: Antibacterial activity against Staphylococcus aureus 29213 assessed as inhibition of bacterial growth incubated for 18 hrs by CLSI protocol based two fold serial dilution method. Type of assay: functional. The method in brief: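 S. aureus ATCC 29213 was grown in CAMHB and tested by CLSI-based broth microdilution. An overnight culture (37 °C, 250 rpm) was diluted tenfold, grown 2 h, and set to 5 × 10^6 CFU mL−1. Cells were added to two-fold serial compound dilutions (1% DMSO) and incubated 18 h at 37 °C. Read-out was A600, in duplicate. MIC was the lowest concentration with A600 < 0.1.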

Assay [2] deals with Escherichia coli. Kind of assay: Antibacterial activity against Escherichia coli 25922 assessed as inhibition of bacterial growth incubated for 18 hrs by CLSI protocol based two fold serial dilution method. The format is functional. The method in brief: as §1
In assay [3] the test system is Staphylococcus aureus. Kind of assay: Antibacterial activity against methicillin-resistant Staphylococcus aureus BAA 41 assessed as inhibition of bacterial growth incubated for 18 hrs by CLSI protocol based two fold serial dilution method. Type of assay: functional. The method in brief:
(§2)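 CAMHB culture grown overnight at 37 °C with shaking at 250 rpm, diluted 10-fold, and grown 2 h. Inoculum set to 5 × 10^6 CFU mL−1 by A600. Compounds in DMSO were serially diluted two-fold, with 1% DMSO per well. Read at A600 after 18 h at 37 °C. MIC is the lowest concentration giving A600 < 0.1. Run in duplicate.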

In assay [4] the test system is Staphylococcus aureus. As to the kind of experiment: Antibacterial activity against methicillin-resistant Staphylococcus aureus BAA 44 assessed as inhibition of bacterial growth incubated for 18 hrs by CLSI protocol based two fold serial dilution method. The format is functional. The method in brief:
as §2

Assay [5] concerns Staphylococcus aureus. Kind of assay: Antibacterial activity against methicillin-resistant Staphylococcus aureus ATCC 43300 assessed as inhibition of bacterial growth incubated for 18 hrs by CLSI protocol based two fold serial dilution method. The format is functional. The method in brief:
as §2

The test system of assay [6] is Staphylococcus aureus. Kind of assay: Antibacterial activity against methicillin-resistant Staphylococcus aureus ATCC 33591 assessed as inhibition of bacterial growth incubated for 18 hrs by CLSI protocol based two fold serial dilution method. The format is functional. The method in brief:
as §2

Assay [7] relates to Staphylococcus aureus. Kind of assay: Antibacterial activity against methicillin-resistant Staphylococcus aureus ATCC 33592 assessed as inhibition of bacterial growth incubated for 18 hrs by CLSI protocol based two fold serial dilution method. The format is functional. The method in brief:
as §2

Assay [8] relates to Staphylococcus aureus. As to the kind of experiment: Antibacterial activity against methicillin-resistant Staphylococcus aureus BAA 1720 assessed as inhibition of bacterial growth incubated for 18 hrs by CLSI protocol based two fold serial dilution method. Type of assay: functional. The method in brief:
as §2

The test system of assay [9] is Escherichia coli. Kind of assay: Synergistic antibacterial activity against Escherichia coli 25922 assessed as inhibition of bacterial growth incubated for 18 hrs in presence of PMBN by checkerboard assay. Type of assay: functional. The method in brief: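 E. coli ATCC 25922 was tested in MHB by the broth microdilution format with two-fold serial compound dilutions. Polymyxin B nonapeptide was added to each well at 20 μg mL−1 final before adding bacteria at 5 × 10^5 CFU mL−1. Growth was read by A600.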

For assay [10], the system named is Staphylococcus aureus. As to the kind of experiment: Synergistic antibacterial activity against methicillin-resistant Staphylococcus aureus BAA 41 assessed as inhibition of bacterial growth incubated for 18 hrs in presence of methicillin by checkerboard assay. The format is functional. The method in brief: (§3)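 Checkerboard: test compound serially diluted two-fold across the plate and methicillin serially diluted down it. Bacteria added at 5 × 10^5 CFU mL−1. Incubated at 37 °C for 16–24 h, then growth read at A600. Untreated-cell columns included. FICI calculated from the combination MICs.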

Assay [11] has as its system Staphylococcus aureus. Kind of assay: Synergistic antibacterial activity against methicillin-resistant Staphylococcus aureus BAA 41 assessed as FICI incubated for 18 hrs in presence of methicillin by checkerboard assay. The format is functional. The method in brief:
as §3

Assay [12] relates to Staphylococcus aureus. As to the kind of experiment: Synergistic antibacterial activity against methicillin-resistant Staphylococcus aureus BAA 41 assessed as inhibition of bacterial growth incubated for 18 hrs in presence of PC190723 by checkerboard assay. Type of assay: functional.
The subject of assay [13] is Staphylococcus aureus. As to the kind of experiment: Synergistic antibacterial activity against methicillin-resistant Staphylococcus aureus BAA 41 assessed as FICI incubated for 18 hrs in presence of S2727 by checkerboard assay. The format is functional. The method in brief:
(§4)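 Checkerboard against MRSA BAA 41. Compound two-fold serially diluted across the plate and methicillin down it. Inoculum 5 × 10^5 CFU mL−1, with untreated-cell columns. Incubated at 37 °C for 16–24 h and growth read as A600. FICI computed from the combined MICs, and <0.5 taken as synergy.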

Assay [14] concerns Staphylococcus aureus. Kind of assay: Synergistic antibacterial activity against methicillin-resistant Staphylococcus aureus BAA 41 assessed as FICI incubated for 18 hrs in presence of S2163 by checkerboard assay. Type of assay: functional. The method in brief:
as §4

The test system of assay [15] is Staphylococcus aureus. As to the kind of experiment: Synergistic antibacterial activity against methicillin-resistant Staphylococcus aureus BAA 41 assessed as FICI incubated for 18 hrs in presence of PC190723 by checkerboard assay. The format is functional. The method in brief: as §4
In assay [16] the test system is Staphylococcus aureus. Kind of assay: microbe, parasite or virus in culture. The conditions noted are these: BAA 41, 18 h.
Assay [17] concerns Staphylococcus aureus. As to the kind of experiment: microbe, parasite or virus in culture. The conditions noted are these: BAA 41, 18 h. This is another data set of the same source.

Values after ≈ are worked out from the molar mass of the structure shown.

For `CN(C)C(=O)[C@H](O)[C@H](Cc1ccccc1)NC(=O)c1cc2cc(Cl)ccc2[nH]1`, the MIC was 16 µg/mL (≈ 40 µM) in the assay with Bacillus subtilis; over 128 µg/mL in the assay on Staphylococcus aureus [1]; over 128 µg/mL in the assay on Escherichia coli [2]; over 128 µg/mL in the assay on Staphylococcus aureus [3]; over 128 µg/mL in the assay with Staphylococcus aureus [4]; 32 µg/mL (≈ 80 µM) with Staphylococcus aureus [5]. Besides, the MIC with Staphylococcus aureus [6], in the assay with Staphylococcus aureus [7] and with Staphylococcus aureus [8] was over 128 µg/mL throughout.
For `CCc1cncnc1N1CCN(Cc2nc3cc(C(F)(F)F)ccc3[nH]2)CC1`, the MIC in the assay with Bacillus subtilis was 128 µg/mL (≈ 328 µM); with Staphylococcus aureus [1] it was 128 µg/mL (≈ 328 µM); in the assay on Escherichia coli [2], over 128 µg/mL; in the assay on Staphylococcus aureus [3] it was 64 µg/mL (≈ 164 µM); in the assay with Staphylococcus aureus [4], 64 µg/mL (≈ 164 µM); in the assay with Staphylococcus aureus [5], 32 µg/mL (≈ 82 µM). Besides, the MIC with Staphylococcus aureus [6] was found to be 64 µg/mL (≈ 164 µM); with Staphylococcus aureus [7] it was 64 µg/mL (≈ 164 µM); in the assay with Staphylococcus aureus [8], 64 µg/mL (≈ 164 µM); in the assay on Escherichia coli [9] it was 64 µg/mL; in the assay on Staphylococcus aureus [10], 128 µg/mL. Besides, the “fractional inhibitory concentration index (FICI)” value in the assay on Staphylococcus aureus [11] is recorded as over 1.
For the molecule `Cc1cnc(-c2cc(N3CCN(C(=O)CCS(C)(=O)=O)CC3)ncc2Cl)c(C)c1`, the MIC with Bacillus subtilis, in the assay with Staphylococcus aureus [1] and in the assay on Escherichia coli [2] was over 128 µg/mL each time.
In the case of `COc1ccc(-c2cc3c(C)nc(N)nc3n([C@H]3CC[C@H](OCCO)CC3)c2=O)cn1` [PF-04691502], the MIC with Bacillus subtilis, with Staphylococcus aureus [1] and with Escherichia coli [2] was over 128 µg/mL in each case.
Regarding `CC1(C)CC(=O)c2c(C(F)(F)F)nn(-c3ccc(C(N)=O)c(N[C@H]4CC[C@H](OC(=O)CN)CC4)c3)c2C1` [SNX 5422], the MIC in the assay on Bacillus subtilis, in the assay with Staphylococcus aureus [1] and in the assay with Escherichia coli [2] was over 128 µg/mL each time.
In the case of `CCOC(=O)C(CCc1ccccc1)NC(C)C(=O)N1Cc2ccccc2CC1C(=O)O.Cl` (stereo unspecified), the MIC with Bacillus subtilis, in the assay with Staphylococcus aureus [1] and with Escherichia coli [2] was over 128 µg/mL throughout.
As for `COc1ccccc1S(=O)(=O)Nc1ccc2c(c1)CN(C)C(=O)N2`, the MIC with Bacillus subtilis, in the assay with Staphylococcus aureus [1] and with Escherichia coli [2] was over 128 µg/mL throughout.
Take `COCCOc1ccc2c(c1)ncn2-c1ccc2cccc(N3CCC(N)CC3)c2n1`: the MIC in the assay with Bacillus subtilis, with Staphylococcus aureus [1] and in the assay with Escherichia coli [2] was over 128 µg/mL in each case.
As to `COc1cccc(OC)c1C(=O)N[C@@H]1C(=O)N2[C@@H]1SC(C)(C)[C@@H]2C(=O)O` [METHICILLIN], the MIC with Staphylococcus aureus [3] was 1020 µg/mL (≈ 2690 µM); with Staphylococcus aureus [4], 512 µg/mL (≈ 1350 µM); with Staphylococcus aureus [5], 256 µg/mL (≈ 673 µM); with Staphylococcus aureus [6] it was 512 µg/mL (≈ 1350 µM); with Staphylococcus aureus [7], 256 µg/mL (≈ 673 µM); in the assay on Staphylococcus aureus [8], 256 µg/mL (≈ 673 µM). Moreover, the MIC was determined as 4 µg/mL in the assay with Staphylococcus aureus [12], 4 µg/mL (≈ 10.5 µM) in the assay with Staphylococcus aureus [16] and 1 µg/mL (≈ 2.63 µM) in the assay on Staphylococcus aureus [17]. Also, the “fractional inhibitory concentration index (FICI)” value is reported as 0.5 in the assay on Staphylococcus aureus [13], over 1 in the assay on Staphylococcus aureus [14] and 0.52 with Staphylococcus aureus [15].

The values are drawn from ChEMBL document CHEMBL5104102, “Discovery of FtsZ inhibitors by virtual screening as antibacterial agents and study of the inhibition mechanism” (RSC Med Chem, 2022).
